Data reported in ChEMBL document CHEMBL1129299, “Synthesis and antitumor evaluation of a highly potent cytotoxic DNA cross-linking polyamine analogue, 1,12-diaziridinyl-4,9-diazadodecane” (1996).

Legend:
Mus musculus [1] = test: In vivo antitumor studies were carried out on mice bearing L1210 murine leukemia cells, by administering intraperitoneally the compound dose of 10 mg/kg on days 1,5 and 9.; details: route intraperitoneal
Mus musculus [2] = test: Net log cell kill is an estimate of the number of cells that are killed by the compound was calculated at dose of 10 mg/kg on days 1,5,9; assay type: functional
Mus musculus [3] = test: Percent increase in life span was calculated by administering intraperitoneally the compound dose of 10 mg/kg on days 1,5 and 9.; details: ip
Mus musculus [4] = test: Net log cell kill is an estimate of the number of cells that are killed by the compound was calculated at dose of 1.8 mg/kg on days 1; assay type: functional
Method in brief: (§1)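 Net log cell kill in female CD2F1 mice given ip L1210 (1 × 10^5 cells, day 0) and iv tail-vein drug from day 1. It was calculated from treated-minus-control median day of death, less treatment duration, relative to tumor doubling time. Doubling time came from median days of death in titration groups of 10 mice implanted with 1 × 10^4 to 1 × 10^6 cells.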

Mus musculus [5] = test: Net log cell kill is an estimate of the number of cells that are killed by the compound was calculated at dose of 2.7 mg/kg on days 1; assay type: functional
Method in brief: as §1

Mus musculus [6] = test: Percent increase in life span was calculated by administering intravenously the compound dose of 1.8 mg/kg on days 1,8; assay type: functional; details: route intravenous
Method in brief: (§2)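 CD2F1 female mice bore ip L1210 (1 × 10^5 cells/mouse, day 0). Tail-vein iv dosing in 25 mM phosphate buffer pH 7.4 began on day 1. Percent increase in life span was calculated as (T − C)/C × 100, with T and C the median days of death for the treated and untreated groups.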

Mus musculus [7] = test: Net log cell kill is an estimate of the number of cells that are killed by the compound was calculated at dose of 1.8 mg/kg on days 1,2; assay type: functional
Method in brief: as §1

Mus musculus [8] = test: In vivo antitumor studies were carried out on mice bearing L1210 murine leukemia cells, by administering intravenously the compound dose of 1.8 mg/kg on days 1,8; assay type: functional; details: route intravenous
Method in brief: (§3)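 Female CD2F1 mice (12-week-old, five per group) given 1 × 10^5 L1210 ascites cells ip on day 0; cells were first passaged ip in DBA/2 mice. From day 1, freshly made drug in 25 mM sodium phosphate pH 7.4 was given iv by tail vein at 0.01 mL/g. Mean survival days were compared with untreated mice by ANOVA and Newman-Keuls.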

Mus musculus [9] = test: Net log cell kill is an estimate of the number of cells that are killed by the compound was calculated at dose of 4.0 mg/kg on days 1; assay type: functional
Method in brief: as §1

Mus musculus [10] = test: Net log cell kill is an estimate of the number of cells that are killed by the compound was calculated at dose of 1.8 mg/kg on days 1,5,9; assay type: functional
Method in brief: as §1

Mus musculus [11] = test: Percent increase in life span was calculated by administering intravenously the compound dose of 4.0 mg/kg on days 1,8; assay type: functional; details: route intravenous
Method in brief: as §2

Mus musculus [12] = test: In vivo antitumor studies were carried out on mice bearing L1210 murine leukemia cells, by administering intravenously the compound dose of 4.0 mg/kg on days 1; assay type: functional; details: route intravenous
Method in brief: as §3

Mus musculus [13] = test: In vivo antitumor studies were carried out on mice bearing L1210 murine leukemia cells, by administering intravenously the compound dose of 4.0 mg/kg on days 1,2; assay type: functional; details: route intravenous
Method in brief: as §3

Mus musculus [14] = test: Net log cell kill is an estimate of the number of cells that are killed by the compound was calculated at dose of 2.7 mg/kg on days 1,5,9; assay type: functional
Method in brief: as §1

Mus musculus [15] = test: In vivo antitumor studies were carried out on mice bearing L1210 murine leukemia cells, by administering intravenously the compound dose of 4.0 mg/kg on days 1,5 and 9.; assay type: functional; details: route intravenous
Method in brief: as §3

Mus musculus [16] = test: Percent increase in life span was calculated by administering intravenously the compound dose of 2.7 mg/kg on days 1,2; assay type: functional; details: route intravenous
Method in brief: as §2

Mus musculus [17] = test: In vivo antitumor studies were carried out on mice bearing L1210 murine leukemia cells, by administering intravenously the compound dose of 6.0 mg/kg on days 1; assay type: functional; details: route intravenous
Method in brief: as §3

Mus musculus [18] = test: Percent increase in life span was calculated by administering intravenously the compound dose of 4.0 mg/kg on days 1,5 and 9.; assay type: functional; details: route intravenous
Method in brief: as §2

Mus musculus [19] = test: In vivo antitumor studies were carried out on mice bearing L1210 murine leukemia cells, by administering intravenously the compound dose of 2.7 mg/kg on days 1,8; assay type: functional; details: route intravenous
Method in brief: as §3

Mus musculus [20] = test: Net log cell kill is an estimate of the number of cells that are killed by the compound was calculated at dose of 2.7 mg/kg on days 1,8; assay type: functional
Method in brief: as §1

Mus musculus [21] = test: Percent increase in life span was calculated by administering intravenously the compound dose of 2.7 mg/kg on days 1; assay type: functional; details: route intravenous
Method in brief: as §2

Mus musculus [22] = test: In vivo antitumor studies were carried out on mice bearing L1210 murine leukemia cells, by administering intravenously the compound dose of 1.8 mg/kg on days 1,5 and 9.; assay type: functional; details: route intravenous
Method in brief: as §3

Mus musculus [23] = test: In vivo antitumor studies were carried out on mice bearing L1210 murine leukemia cells, by administering intravenously the compound dose of 2.7 mg/kg on days 1; assay type: functional; details: route intravenous
Method in brief: as §3

Mus musculus [24] = test: In vivo antitumor studies were carried out on mice bearing L1210 murine leukemia cells, by administering intravenously the compound dose of 4.0 mg/kg on days 1,8; assay type: functional; details: route intravenous
Method in brief: as §3

Mus musculus [25] = test: Percent increase in life span was calculated by administering intravenously the compound dose of 1.8 mg/kg on days 1; assay type: functional; details: route intravenous
Method in brief: as §2

Mus musculus [26] = test: Net log cell kill is an estimate of the number of cells that are killed by the compound was calculated at dose of 2.7 mg/kg on days 1,2; assay type: functional
Method in brief: as §1

Mus musculus [27] = test: In vivo antitumor studies were carried out on mice bearing L1210 murine leukemia cells, by administering intravenously the compound dose of 1.8 mg/kg on days 1; assay type: functional; details: route intravenous
Method in brief: as §3

Mus musculus [28] = test: Percent increase in life span was calculated by administering intravenously the compound dose of 2.7 mg/kg on days 1,8; assay type: functional; details: route intravenous
Method in brief: as §2

Mus musculus [29] = test: Percent increase in life span was calculated by administering intravenously the compound dose of 1.8 mg/kg on days 1,5 and 9.; assay type: functional; details: route intravenous
Method in brief: as §2

Mus musculus [30] = test: Percent increase in life span was calculated by administering intravenously the compound dose of 1.8 mg/kg on days 1,2; assay type: functional; details: route intravenous
Method in brief: as §2

Mus musculus [31] = test: In vivo antitumor studies were carried out on mice bearing L1210 murine leukemia cells, by administering intravenously the compound dose of 2.7 mg/kg on days 1,5 and 9.; assay type: functional; details: route intravenous
Method in brief: as §3

Mus musculus [32] = test: Percent increase in life span was calculated by administering intravenously the compound dose of 4.0 mg/kg on days 1; assay type: functional; details: route intravenous
Method in brief: as §2

Mus musculus [33] = test: In vivo antitumor studies were carried out on mice bearing L1210 murine leukemia cells, by administering intravenously the compound dose of 2.7 mg/kg on days 1,2; assay type: functional; details: route intravenous
Method in brief: as §3

Mus musculus [34] = test: Percent increase in life span was calculated by administering intravenously the compound dose of 2.7 mg/kg on days 1,5 and 9.; assay type: functional; details: route intravenous
Method in brief: as §2

Mus musculus [35] = test: Net log cell kill is an estimate of the number of cells that are killed by the compound was calculated at dose of 4.0 mg/kg on days 1,8; assay type: functional
Method in brief: as §1

Mus musculus [36] = test: In vivo antitumor studies were carried out on mice bearing L1210 murine leukemia cells, by administering intravenously the compound dose of 1.8 mg/kg on days 1,2; assay type: functional; details: route intravenous
Method in brief: as §3

S=P(N1CC1)(N1CC1)N1CC1 [THIOTEPA]
Mean survival (Mus musculus [1]): 15.3 days
NLCK (Mus musculus [2]): 1
ILS at 10 mg/kg (Mus musculus [3]): 114%

C(CCNCCCN1CC1)CNCCCN1CC1
NLCK (Mus musculus [4]): 4
NLCK (Mus musculus [5]): 3
ILS at 1.8 mg/kg (Mus musculus [6]): 86%
NLCK (Mus musculus [7]): 6
Mean survival (Mus musculus [8]): 12.6 days
NLCK (Mus musculus [9]): 4
NLCK (Mus musculus [10]): 2
ILS at 4 mg/kg (Mus musculus [11]): 157%
Life span (Mus musculus [12]): 11 days
Mean survival (Mus musculus [13]): 5.4 days
NLCK (Mus musculus [14]): 4
Mean survival (Mus musculus [15]): 11 days
ILS at 2.7 mg/kg (Mus musculus [16]): 100%
Mean survival (Mus musculus [17]): 6.8 days
ILS at 4 mg/kg (Mus musculus [18]): 14%
Mean survival (Mus musculus [19]): 15.2 days
NLCK (Mus musculus [20]): 2
ILS at 2.7 mg/kg (Mus musculus [21]): 42%
Mean survival (Mus musculus [22]): 17.4 days
Mean survival (Mus musculus [23]): 10.4 days
Mean survival (Mus musculus [24]): 17.2 days
ILS at 1.8 mg/kg (Mus musculus [25]): 57%
NLCK (Mus musculus [26]): 6
Mean survival (Mus musculus [27]): 10.8 days
ILS at 2.7 mg/kg (Mus musculus [28]): 129%
ILS at 1.8 mg/kg (Mus musculus [29]): 143%
ILS at 1.8 mg/kg (Mus musculus [30]): 100%
Mean survival (Mus musculus [31]): 18.8 days
ILS at 4 mg/kg (Mus musculus [32]): 57%
Mean survival (Mus musculus [33]): 13.2 days
ILS at 2.7 mg/kg (Mus musculus [34]): 171%
NLCK (Mus musculus [35]): 4
Mean survival (Mus musculus [36]): 14.8 days
